Experimental data as given in ChEMBL document CHEMBL4270668, “Design, Synthesis, Molecular Dynamics Simulation, and Functional Evaluation of a Novel Series of 26RFa Peptide Analogues Containing a Mono- or Polyalkyl Guanidino Arginine Derivative” (J Med Chem, 2018).
Active and inactive are the calls of the source. The rule behind the calls is not given here. Starred links: 1 amine or outer side, 2 acyl side, 3 side chain; linkers in the order of their positions; H or OH if unused. Non-standard residues stand in square brackets, D forms with d. Residues, ends and D or L forms follow the SMILES beside them. X1 = C/N=C(\NCCC[C@H](N[*:1])C(=O)[*:2])N(C)C; Arg(Me2a) = CN(C)C(=N)NCCC[C@H](N)C(=O)O; Arg(Me) = CNC(=N)NCCC[C@H](N)C(=O)O

Assays:
[1] = target: T1, Pyroglutamylated RF-amide peptide receptor (Homo sapiens, UniProt Q96P65); assay: Agonist activity at human QRFPR expressed in CHO cells co-expressing Galpha16 assessed as increase Ca2+ mobilization after 3 mins by Fluo-4 AM-based scanning fluorometery; format: functional, cell-based
T1 sequence (Q96P65 whole entry): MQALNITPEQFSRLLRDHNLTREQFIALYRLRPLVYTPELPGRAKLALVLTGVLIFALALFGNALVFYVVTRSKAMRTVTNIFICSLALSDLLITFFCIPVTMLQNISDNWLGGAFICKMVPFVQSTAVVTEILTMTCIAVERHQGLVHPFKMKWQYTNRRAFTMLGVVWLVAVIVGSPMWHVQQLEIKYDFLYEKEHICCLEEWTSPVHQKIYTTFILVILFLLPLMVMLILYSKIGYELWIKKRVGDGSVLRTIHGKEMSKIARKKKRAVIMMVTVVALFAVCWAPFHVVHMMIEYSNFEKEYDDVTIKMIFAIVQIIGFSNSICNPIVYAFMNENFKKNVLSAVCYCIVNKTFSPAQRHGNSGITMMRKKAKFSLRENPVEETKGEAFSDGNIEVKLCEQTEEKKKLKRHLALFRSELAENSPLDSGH
How it was run: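 CHO-Gα16 cells stably expressing human QRFPR, seeded at 40,000 cells/well 24 h ahead. Loaded 1 h with 2 µM Fluo-4 AM plus 0.01% pluronic acid, washed, then 30 min in HBSS with 2.5 mM probenecid and 5 mM HEPES. Compounds added at final 10^-11 to 10^-5 M; fluorescence recorded 3 min on a scanning fluorometer. EC50 from sigmoidal variable-slope fits, ≥3 experiments in triplicate.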

[2] = target: T1, Pyroglutamylated RF-amide peptide receptor; assay: (§1) Antagonist activity at human QRFPR expressed in CHO cells co-expressing Galpha16 assessed as inhibition of 26RFa-induced Ca2+ mobilization preincubated for 15 mins followed by agonist addition measured after 3 mins by Fluo-4 AM-based scanning fluorometery; format: functional, cell-based
How it was run: (§2)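 CHO-Gα16-hQRFPR cells loaded 1 h with 2 µM Fluo-4 AM, then incubated 15 min with graded compound. A 10^-7 M final 26RFa pulse was given during recording. Background subtracted, baseline normalized to 100%, peak fluorescence taken per concentration. IC50 from sigmoidal variable-slope fits, ≥3 experiments in triplicate. Maximal effect at 10^-4 M expressed as % inhibition of the 26RFa (10^-7 M) response.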

[3] = target: T2, Pyroglutamylated RF-amide peptide receptor (Homo sapiens) (UniProt Q96P65); assay: as §1, with “mobilization at 100 uM” for “mobilization”, “fluorometery relative to 26RFa (20 to 26 residues)” for “fluorometery”; format: functional, cell-based; how it was run: as §2
T2 sequence (whole entry): T1 sequence (Q96P65 whole entry)

[4] = target: T2, Pyroglutamylated RF-amide peptide receptor (Homo sapiens); assay: Antagonist activity at human QRFPR expressed in CHO cells co-expressing Galpha16 assessed as inhibition of 26RFa-induced Ca2+ mobilization at 10 uM preincubated for 30 mins followed by agonist addition measured after 3 mins by Fluo-4 AM-based scanning fluorometery; format: functional, cell-based
How it was run: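 One-dose screen in CHO-Gα16 cells stably expressing human QRFPR, Fluo-4 AM loaded. Cells incubated 30 min with analogue at 10^-5 M, then challenged with 26RFa at 10^-7 M during fluorescence recording. Response normalized to 26RFa alone in HBSS.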

Mus musculus [5] = assay: Induction of insulin-induced hypoglycemia in C57Bl/6J mouse at 500 ug/kg, ip measured up to 90 mins post insulin injection by insulin tolerance test; format: functional, organism-based
How it was run: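 Mice fasted 6 h, then given i.p. insulin 0.75 U/kg with 26RFa 500 µg/kg, or phosphate buffer as vehicle. Tail-vein plasma glucose measured by glucometer at 0, 15, 30, 60 and 90 min. n = 8 per group; two-way ANOVA with Tukey post-test.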

Mus musculus [6] = assay: Induction of insulin-induced hypoglycemia in C57Bl/6J mouse at 148 ug/kg, ip measured up to 90 mins post insulin injection by insulin tolerance test; format: functional, organism-based
How it was run: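 Mice fasted 6 h with water available, then given i.p. human insulin 0.75 U/kg together with peptide 148 µg/kg (equimolar to 26RFa) or vehicle. Tail-vein plasma glucose read by glucometer at 0, 15, 30, 60 and 90 min. At least eight animals per group; two-way ANOVA with Tukey post-test.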

Mus musculus [7] = assay: Induction of insulin-induced hypoglycemia in C57Bl/6J mouse at 148 ug/kg, ip measured after 90 mins post insulin injection by insulin tolerance test; format: functional, organism-based; conditions: 741 ug/kg, in the assay text read “741 ug/kg” for “148 ug/kg”

Compound	EC50 [1] [µM]	IC50 [2] [µM]	Imax [3] [%]	inhibition [4] [%]	Activity (Mus musculus [5])	Activity (Mus musculus [6])	Activity (Mus musculus [7])
CN(C)C(=N)NCCC[C@H](NC(=O)[C@H](Cc1ccccc1)NC(=O)[C@H](CO)NC(=O)[C@H](Cc1ccccc1)NC(=O)CNC(=O)CN)C(=O)N[C@@H](Cc1ccccc1)C(N)=O (H-GGFSF[Arg(Me2a)]F-NH2)	> 100	6.06	80				
C/N=C(\NCCC[C@H](NC(=O)[C@H](Cc1ccccc1)NC(=O)[C@H](CO)NC(=O)[C@H](Cc1ccccc1)NC(=O)CNC(=O)CN)C(=O)N[C@@H](Cc1ccccc1)C(N)=O)N(C)C (H-GGFSF[X1]F-NH2)	> 100	8.25	87.5	47			
H-VGTALGSLAEELNGYNRKKGGFSFRF-NH2	0.046				Active		
CNC(=N)NCCC[C@H](NC(=O)[C@H](Cc1ccccc1)NC(=O)[C@H](CO)NC(=O)[C@H](Cc1ccccc1)NC(=O)CNC(=O)CN)C(=O)N[C@@H](Cc1ccccc1)C(N)=O (H-GGFSF[Arg(Me)]F-NH2)	0.0664					inactive	Active
